# Bioassay records: PubChem BioAssay, Broad Institute
# PGC1a Ac signal – raises PGC1a acetylation signal in U2OS cells; U2OS PGC1a acetylation AlphaScreen, overnight; activation, % at 15.6 µM; hit rate 0.21% among 350,000; AID 651723;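 active means every replicate reaching activation of at least 50%, whatever the mean replicate activation; inconclusive means replicates that disagree or another doubt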;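 further: hits raise the AlphaScreen acetylation signal above neutral controls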
#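 System – flag-PGC1a/GCN5 U2OS cells · Quantity – 7000 U2OS cells per well · Signal – AlphaScreen proximity luminescence, anti-acetyl-lysine antibody · Schedule – overnight compound treatment, 37 °C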
# G6PC hep suppr – hepatocyte G6PC expression change via PGC-1a acetylation activation | shares compounds with PGC1a Ac signal | primary mouse hepatocytes, G6PC mRNA qPCR, forskolin | G6PC suppression (normalized activity, % of positive control; higher = more suppression), % at 26 µM | 240 tested, under 10 active;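 active means dose curves showing G6PC suppression whose half-maximal dose is at most twice the top valid dose; inconclusive means flat curves with moderate negative activity, or unreliable fits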;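 further: G6PC expression relative to GAPDH housekeeping gene as delta delta Ct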
# Hep PCK1 suppr – PGC-1a acetylation activator altering hepatocyte PCK1 expression; shares compounds with PGC1a Ac signal; primary mouse hepatocytes, PCK1 mRNA qPCR, forskolin-stimulated; PCK1 expression decrease, unspecified at 26 µM; 230 tested, under 10 active; AID 743465;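 active means compounds lowering PCK1 expression whose fitted half-maximal concentration is at most twice the top tested dose; inconclusive means flat fit with moderate opposite-direction effect, or poor fit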;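 further: higher delta delta Ct means lower PCK1 expression so positive values indicate hits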
# PGC1a hep suppr – PGC-1a acetylation activators affecting PGC-1a expression in hepatocytes; 240 tested, under 10 active; shares compounds with PGC1a Ac signal; max activity (PGC-1a expression decrease), %; primary mouse hepatocytes, PGC-1a mRNA qPCR, forskolin; top dose 26 µM;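 active means compound lowering PGC-1a expression with fitted half-maximal concentration at most twice its top tested dose; inconclusive means flat curve with moderate opposite-direction effect, or poor fit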
# Numbers stand for hits; . = inactive; ? = inconclusive; / = no result shown. Only a sample is shown.
SMILES,PGC1a Ac signal,G6PC hep suppr,Hep PCK1 suppr,PGC1a hep suppr
CCOC(=O)C1=CC[C@@H](c2ccc(F)cc2)N(S(=O)(=O)c2ccc(C)cc2)[C@H]1c1ccccc1,90,/,.,.
COc1ccc2sc(C)[n+](C)c2c1,.,/,/,/
NCCCCCC(=O)O,.,/,/,/
CC(C)NC(=O)Nc1ccc2c(c1)C(=O)N([C@@H](C)CO)C[C@@H](C)[C@H](CN(C)C(=O)NC(C)C)OCCCC[C@@H](C)O2,.,/,/,/
CCOc1ccc(N(C)S(=O)(=O)c2cc(-c3cc(C)no3)ccc2OC)cc1,54,.,.,.
CC(Oc1ccc2c3c(c(=O)oc2c1)CCC3)C(=O)N[C@@H](Cc1ccccc1)C(=O)O (some centres not stated),.,/,/,/
O=C(Nc1ccc(C(F)(F)F)cc1)N1C[C@@H]2N[C@H](C1)C2c1ccc(-c2cccc(F)c2)cc1 (some centres not stated),.,/,/,/
C[C@H](CO)N1C[C@H](C)[C@@H](CN(C)Cc2ccc(C(F)(F)F)cc2)Oc2ccc(NS(=O)(=O)c3ccc(F)cc3)cc2C1=O,.,/,/,/
N#Cc1ccc(Cn2c(=O)c(C#N)c3n(c2=O)CCC3)cc1,.,/,/,/
Cc1ccc(S(=O)(=O)N(C)C[C@@H]2OCCCC[C@H](C)Oc3ccc(NS(C)(=O)=O)cc3C(=O)N([C@@H](C)CO)C[C@@H]2C)cc1,.,/,/,/
CCn1nnc(NC(=O)c2ccc(C(C)(C)C)cc2)n1,.,/,/,/
Cc1ccc(-c2[nH]ncc2/C=C(\C#N)C(=O)NC2CCCCC2)cc1,.,/,/,/
N=c1n(Cc2ccccc2)c2ccccc2n1CC(O)COc1ccc(Cl)cc1Cl (configuration not stated),.,/,/,/
CO[C@H]1CN(C)C(=O)c2ccc(NC(=O)C3CCOCC3)cc2OC[C@@H](C)N(C)C[C@@H]1C,.,/,/,/
CC1(Cc2ccc(Cl)cc2)C(=O)Nc2c(Cl)ccc(Cl)c21 (configuration not stated),80.4,.,/,?
CCCOc1ccc(C(=O)Nc2cccnc2)cc1,76.7,.,.,.
Cc1nnc(NC(=O)CSc2ncc(-c3ccccc3)[nH]2)s1,.,/,/,/
CN1CCN(c2ccc(CNC(=O)c3ccc(-c4ccnn4C)c4ccoc34)cc2)CC1,?,/,?,.
Cc1nn(C)c(C)c1N1C(=O)c2cccc3c(Br)ccc(c23)C1=O,.,/,/,/
COc1cccc2c1C(CO)N1C(C#N)C3CC(C(=O)O)C(C1C2)N3C (configuration not stated),.,/,/,/
O=C1C(Cl)=C(N2CCOCC2)C(=O)N1CCc1ccccc1,.,/,/,/
Fc1ccc(-c2nn3c(C4COc5ccccc5O4)nnc3s2)cc1 (configuration not stated),55,.,.,.
COc1cccc2c1C(=O)c1c(O)c3c(c(O)c1C2=O)C[C@@](O)(C(C)=O)C[C@@H]3O[C@H]1C[C@H](N)[C@H](O)[C@H](C)O1,.,/,/,/
CCOC(=O)c1ccc(N2C(=O)CC(N3CCC(O)(c4ccc(Br)cc4)CC3)C2=O)cc1 (configuration not stated),.,/,/,/
COc1ccc(-c2cc(-c3ccccc3)c(C#N)c(S(C)=O)n2)cc1 (configuration not stated),.,/,/,/
SMILES,PGC1a Ac signal,G6PC hep suppr,Hep PCK1 suppr,PGC1a hep suppr
O=C(Nc1cccnc1)c1ccc(Oc2ccccc2)cc1,78.5,.,.,?
CCOC(=O)C1=C[C@@H](C(C)C)N(S(=O)(=O)c2ccc(C)cc2)[C@H]1c1ccc(C(F)(F)F)cc1,131,.,.,.
O=C(Cc1ccccc1)Nc1ccc(NC(=O)c2ccco2)nc1,?,.,.,.
Cc1cccc(-c2ccc3[nH]c4c(c3c2)CCN2C[C@@H]([C@H](C)O)[C@@H](N(C)C(=O)NC3CCCCC3)C[C@@H]42)c1,.,/,/,/
CN1[C@@H]2CC(OC(=O)[C@H](CO)c3ccccc3)C[C@H]1[C@@H]1O[C@@H]12 (some centres not stated),.,/,/,/
COc1ccc(S(=O)(=O)N2CCOCC2)cc1NC(=O)CCNC(=O)c1ccc(Cl)cc1,75.9,.,.,?
CC(=O)ON=C1C=CC(=C(C#N)c2ccccc2)C=C1,.,/,/,/
O=[N+]([O-])c1c(NCCCO)cc(Sc2nc3ccccc3s2)c2nonc12,.,/,/,/
C[C@@H]1CCCCO[C@@H](CN(C)C)[C@@H](C)CN([C@H](C)CO)C(=O)c2cc(NS(=O)(=O)c3ccc(Cl)cc3)ccc2O1,.,/,/,/
CC(=O)c1ccc(OCC(=O)OCC(=O)Nc2sccc2C(N)=O)cc1,56,.,.,.
O=C1/C(=C/c2ccc(N3CCOCC3)o2)SC(=Nc2ccccc2)N1CCc1c[nH]c2ccccc12,.,/,/,/
Cc1cc(=O)[nH]c(NN=Cc2cc(Br)ccc2O)n1,.,/,/,/
O=C(CCCn1c(=O)[nH]c2cc(Cl)ccc2c1=O)NCCC1=CCCCC1,73.3,.,?,.
O=C1C=CC(=O)c2c(O)c(N3CCN(CCO)CC3)c(Cl)c(O)c21,.,/,/,/
O=C1C(Cl)=C(Nc2ccc3cn[nH]c3c2)C(=O)c2ccccc21,.,/,/,/
C#CCN(C[C@@H]1[C@@H](OC(=O)NCC2CCCCC2)[C@@H](OC(=O)NCC2CCCCC2)Cn2c(=O)ccc(=O)n21)S(=O)(=O)c1ccc(C)cc1,.,/,/,/
CC(=O)Nc1ccc(NC(=O)c2cc(=O)c3ccccc3o2)cc1,.,/,/,/
Cc1ccc(S(=O)(=O)/N=C2\C=C(Nc3ccc(O)cc3)C(=O)c3ccccc32)cc1,.,/,/,/
O=S1(=O)CC=C(CSC(=S)NC2CCS(=O)(=O)C2)C1 (configuration not stated),.,/,/,/
COc1ccc(CN(CCC(C)C)S(=O)(=O)c2ccccc2Br)cc1,74,/,.,.
C[C@@H]1CN([C@@H](C)CO)C(=O)c2cc(NC(=O)c3ccncc3)ccc2O[C@@H](C)CCCCO[C@@H]1CN(C)Cc1ccncc1,.,/,/,/
COC(=O)C[C@@H]1C[C@H]2c3cc(NC(=O)Nc4ccc(C(F)(F)F)cc4)ccc3O[C@H]2[C@H](CO)O1,?,.,.,.
Cc1ccc(NC(=O)CN2CCC(NC(=O)Cc3ccccc3)CC2)c(C)c1,141,.,.,.
O=C(CSc1nnc(-c2ccccc2)n1-c1ccc(Cl)cc1)N/N=C/c1ccccc1C(=O)O,.,/,/,/
O=C(Nc1ccc(OCC(=O)N2CCC(Cc3ccccc3)CC2)cc1)c1ccco1,67,/,.,.
SMILES,PGC1a Ac signal,G6PC hep suppr,Hep PCK1 suppr,PGC1a hep suppr
COc1ccc(N(C(=O)CCl)C(C(=O)NCCc2ccccc2)c2cccs2)cc1 (configuration not stated),.,/,/,/
Cc1cc(C)c2c(-n3cccc3)c(C(=O)NNS(=O)(=O)c3ccccc3)sc2n1,173,/,/,?
C=CC(=O)N1C/C(=C/c2ccccc2)C(=O)/C(=C\c2ccccc2)C1,.,/,/,/
COc1ccccc1CN1CCCC(C(=O)N(C)Cc2ccccc2)C1 (configuration not stated),.,/,/,/
Cc1cc(N)c2cc(NC(=O)/C=C/c3ccccc3Cl)ccc2n1,.,/,/,/
CC(=O)c1ccc(N2CCN(C(=O)C(=O)c3c(C)[nH]c4ccccc34)CC2)cc1,66,.,.,.
COc1ccc(N(CC(=O)Nc2ccccc2Cl)S(=O)(=O)c2ccc(C)cc2)cc1OC,.,/,/,/
CCc1c(C)nc(SCC(=O)Nc2ccc3c(c2)OCCO3)[nH]c1=O,.,/,/,/
CCn1c2ccccc2c2cc(/C=N/NC(=O)c3ccccc3)ccc21,.,/,/,/
COC(=O)COc1c(/C=C\c2nc(O)c([N+](=O)[O-])c(=O)[nH]2)cccc1OC,.,/,/,/
C[C@@H]1CN([C@H](C)CO)C(=O)c2cccc(NC(=O)c3nc4ccccc4s3)c2O[C@@H]1CN(C)CC1CCCCC1,.,/,/,/
